Experimental data pooled from the literature.
Each line is one published result; the experiments were not run side by side.
CDK7 with cyclin H: Cyclin-dependent kinase 7, with cyclin H (CDK7, Homo sapiens, UniProt P50613)
HTR1B: 5-hydroxytryptamine receptor 1B (HTR1B, Homo sapiens, UniProt P28222)
PTGER4: Prostaglandin E2 receptor EP4 subtype (PTGER4, Homo sapiens, UniProt P35408)
Calcitonin-gene-related peptide receptor, CALCRL/RAMP1: Calcitonin-gene-related peptide receptor, CALCRL/RAMP1 (Homo sapiens, UniProt O60894+Q16602)

SMILES	target	test	setting	inhibition
O=C(/C=C/C=C/c1ccc2c(c1)OCO2)N1CCCCC1	CDK7 with cyclin H	enzyme activity, inhibitor, ADP detection	10 µM	39.4%
Oc1cccc(Nc2nc(-c3ccc(F)cc3F)cs2)c1	HTR1B	ligand displacement, radioligand	10 µM	-7.1%
CC(/C=C/C=C(\C)C(=O)O[C@@H]1O[C@H](CO[C@@H]2O[C@H](CO)[C@@H](O)[C@H](O)[C@H]2O)[C@@H](O)[C@H](O)[C@H]1O)=C\C=C\C=C(C)\C=C\C=C(/C)C(=O)O[C@@H]1O[C@H](CO[C@@H]2O[C@H](CO)[C@@H](O)[C@H](O)[C@H]2O)[C@@H](O)[C@H](O)[C@H]1O	CDK7 with cyclin H	enzyme activity, inhibitor, ADP detection	10 µM	22.8%
Cc1ccc(CNC(=O)[C@H](CCc2ccccc2)NC(=O)[C@H](CCc2ccccc2)NC(=O)[C@H](CCc2ccccc2)NC(=O)c2cnc(C)cn2)cc1	Calpain-1 catalytic subunit (CAPN1, Homo sapiens, UniProt P07384)	enzyme activity, inhibitor	100 µM	-9%
Ic1cccc2cnccc12	PTGER4	ligand displacement, radioligand	10 µM	-6%
O=C(c1ccc(F)cc1)N(Cc1ccccc1)C1CCCCC1	PTGER4	cell-free assay	10 µM	6%
C=C(C)[C@@H](CC=C(C)C)C[C@@]12C[C@@H](CC=C(C)C)C(C)(C)[C@@](CC=C(C)C)(C(=O)C(C(=O)c3ccc(O)c(O)c3)=C1O)C2=O	CDK7 with cyclin H	enzyme activity, inhibitor, ADP detection	10 µM	25.8%
CCCNc1nc2ccccc2n1Cc1ccc(Cl)cc1	HTR1B	ligand displacement, radioligand	10 µM	-13.2%
CCN(CC)c1ccc(C2=NNC(=O)CC2C)cc1[N+](=O)[O-] (centres unmarked)	3',5'-cyclic-AMP phosphodiesterase 4D (PDE4D, Homo sapiens, UniProt Q08499)	enzyme activity, inhibitor	0.1 µM	20%
Oc1ccc(/C=C/c2cc(O)cc(O)c2)cc1	CDK7 with cyclin H	enzyme activity, inhibitor, ADP detection	10 µM	40%
COc1cc(NC(C)=O)c(Cl)cc1C(=O)Nc1nccs1	Calcitonin-gene-related peptide receptor, CALCRL/RAMP1	cell-free assay	10 µM	-1.3%
CO[C@H]1/C=C/O[C@@]2(C)Oc3c(C)c(O)c4c(O)c(c(/C=N/N5CCN(C)CC5)c(O)c4c3C2=O)NC(=O)/C(C)=C\C=C\[C@H](C)[C@H](O)[C@@H](C)[C@@H](O)[C@@H](C)[C@H](OC(C)=O)[C@@H]1C	CDK7 with cyclin H	enzyme activity, inhibitor, ADP detection	10 µM	23.1%
CCN(CC)c1ccc(C2Nc3ccc(C(=O)c4ccccc4)cc3NC3=C2C(=O)CC(C)(C)C3)cc1 (centres unmarked)	PTGER4	ligand displacement, radioligand	10 µM	7%
Cc1ccc(S(=O)(=O)N[C@@H](CC(=O)NC(C)(C)C)C(=O)NCc2ccccc2)cc1	Proteasome component C5/PSMB8 (Homo sapiens, UniProt P20618+P28062)	enzyme activity, inhibitor	100 µM	≤ 50%
O=C(c1ccc(Cl)cc1)N(Cc1ccccc1)C1CCCCC1	Calcitonin-gene-related peptide receptor, CALCRL/RAMP1	cell-free assay	10 µM	-20.2%
CS(=O)(=O)Nc1cccc(-c2csc(NC(=O)CSc3nc4nccnc4c(=O)n3CCc3ccccc3)n2)c1	Phosphatidylinositol 4-phosphate 5-kinase type-1 beta (PIP5K1B, Homo sapiens, UniProt O14986)	enzyme activity, inhibitor	10 µM	3%
CN(C)C1CCN(CC#Cc2nn(C3CCCC3)c3nc(NCc4ccccc4)ncc23)C1 (centres unmarked)	Mitogen-activated protein kinase 1 (MAPK1, Homo sapiens, UniProt P28482)	enzyme activity, inhibitor, FRET	0.1 µM	2%
